Experimental data published in ChEMBL document CHEMBL2057169, “Discovery of novel tricyclic compounds as squalene synthase inhibitors” (Bioorg Med Chem, 2012).

Assays:
Rattus norvegicus = assay: Inhibition of cholesterol synthesis in Wistar rat liver assessed as reduction of [14C]-cholesterol level at 3 mg/kg, po administered as single dose measured after 1 hr by liquid scintillation counting; assay type: functional
Outline: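 Male Wistar rats, 6 weeks old, n = 4-6, dosed orally at 3 mg/kg in 0.5% methylcellulose, with equimolar NaOH or NaHCO3 added; vehicle-only controls. At 1 h, [14C]mevalonic acid (5 µCi/5 ml/kg) was given ip, and rats were killed 1 h later.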

Hepatocyte = assay: Inhibition of cholesterol synthesis in rat hepatocytes assessed as formation of cholesterol using [14C]mevalonolactone as substrate after 1 hr by radioactivity assay; assay type: functional, cell-based
Outline: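 Rat hepatocytes isolated by two-step portal-vein perfusion (EGTA buffer, then 0.05% collagenase). Cells were kept if viability was over 80% by trypan blue and seeded at 10^6 cells/well in DMEM with 10% LPDS. Next day they got 5% LPDS medium with inhibitor at 0–3000 nM for 1 h at 37 °C, then [14C]mevalonolactone for 1 h. Lysates were saponified, [14C]cholesterol corrected by [3H]cholesterol recovery and BCA protein, and % inhibition taken versus 0 nM wells. Triplicate wells; three experiments.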

Squalene synthase = biological target: T1, Squalene synthase (Rattus norvegicus, UniProt Q02769); assay: Inhibition of squalene synthase in rat hepatic cells; assay type: cell-based
T1 sequence (Q02769 whole entry): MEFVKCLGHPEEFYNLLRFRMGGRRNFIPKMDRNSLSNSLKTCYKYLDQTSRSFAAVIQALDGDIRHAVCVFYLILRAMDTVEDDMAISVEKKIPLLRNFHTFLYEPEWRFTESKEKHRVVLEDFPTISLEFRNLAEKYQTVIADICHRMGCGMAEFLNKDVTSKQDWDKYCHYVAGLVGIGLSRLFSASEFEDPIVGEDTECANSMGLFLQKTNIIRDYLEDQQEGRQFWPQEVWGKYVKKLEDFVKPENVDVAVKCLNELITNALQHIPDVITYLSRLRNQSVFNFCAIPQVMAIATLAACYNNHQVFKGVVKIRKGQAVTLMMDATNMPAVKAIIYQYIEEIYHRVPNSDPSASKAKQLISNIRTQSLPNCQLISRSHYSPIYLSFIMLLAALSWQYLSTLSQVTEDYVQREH

marmosets [1] = assay: Lipid lowering effect in marmosets assessed as reduction in plasma triglyceride level at 100 mg/kg, po administered once daily for 7 days; assay type: functional; conditions: Callitrichinae sp., in Callithrix jacchus, 168 h
Outline: (§1)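 Common marmosets, n = 8 per group, matched for body weight and plasma lipids. They were dosed orally at 100 mg/kg in 0.5% methylcellulose (5 ml/kg) once daily for 7 days. Nonfasted blood was drawn before dosing and the morning after the last dose. HDL was precipitated, then its cholesterol assayed enzymatically; non-HDL = total minus HDL cholesterol. Change was expressed relative to pre-values.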

marmosets [2] = assay: Lipid lowering effect in marmosets assessed as reduction in plasma non HDL-cholesterol level at 100 mg/kg, po administered once daily for 7 days; assay type: functional; conditions: Callitrichinae sp., in Callithrix jacchus, 168 h; outline: as §1
marmosets [3] = assay: Lipid lowering effect in marmosets assessed as reduction in plasma HDL-cholesterol level at 100 mg/kg, po administered once daily for 7 days; assay type: functional; conditions: Callitrichinae sp., in Callithrix jacchus, 168 h; outline: as §1
marmosets [4] = assay: Lipid lowering effect in marmosets assessed as reduction in plasma total cholesterol level at 100 mg/kg, po administered once daily for 7 days; assay type: functional; conditions: Callitrichinae sp., in Callithrix jacchus, 168 h; outline: as §1

Row | SMILES | IC50 (Squalene synthase) | inhibition in vivo at 3 mg/kg (Rattus norvegicus) | IC50 (Hepatocyte) | other results
1 | COc1cccc([C@H]2O[C@H](CCC(=O)N3CC(C(=O)O)C3)c3cccn3-c3ccc(Cl)cc32)c1OC | 2.2 nM | 31% | 23 nM | –
2 | COc1cccc(C2OC(CC(=O)O)c3ccc(CN4CCOCC4)n3-c3ccc(Cl)cc32)c1OC (racemic) | 7.6 nM | – | 160 nM | –
3 | COc1cccc([C@H]2O[C@H](CCn3nccc3CC(=O)O)c3cccn3-c3ccc(Cl)cc32)c1OC | 1.6 nM | 5% | 210 nM | –
4 | COc1cccc([C@H]2O[C@H](CCn3cc(COC(C)(C)C(=O)O)nn3)c3cccn3-c3ccc(Cl)cc32)c1OC | 0.69 nM | 36% | 7.3 nM | –
5 | COc1cccc([C@H]2O[C@H](CC(=O)N3CCC(C(=O)O)CC3)c3cccn3-c3ccc(Cl)cc32)c1OC | 3.4 nM | – | 170 nM | –
6 | O=C(O)CC1OC(c2cccc(Cl)c2Cl)c2cc(Cl)ccc2-n2cccc21 (configuration not stated) | 52 nM | – | – | –
7 | COc1cccc([C@H]2O[C@H](CCn3nncc3CC(=O)O)c3cccn3-c3ccc(Cl)cc32)c1OC | 0.81 nM | 50% | 41 nM | –
8 | COc1cccc([C@H]2O[C@H](CCn3cc(C(=O)O)cn3)c3cccn3-c3ccc(Cl)cc32)c1OC | 2.1 nM | 56% | 54 nM | –
9 | COc1cccc(C2OC(CC(=O)O)c3ccc(CN(C)C)n3-c3ccc(Cl)cc32)c1OC (racemic) | 540 nM | – | – | –
10 | COc1cccc([C@H]2O[C@H](CCn3nnc(C4(C(=O)O)CC4)n3)c3cccn3-c3ccc(Cl)cc32)c1OC | 1.7 nM | 53% | 52 nM | –
11 | O=C(O)CC1OC(c2cccc3c2OCCO3)c2cc(Cl)ccc2-n2cccc21 (configuration not stated) | 440 nM | – | – | –
12 | COc1cccc([C@H]2O[C@H](CCC(=O)N3CCOC(C(=O)O)C3)c3cccn3-c3ccc(Cl)cc32)c1OC (some centres not stated) | 1.6 nM | 13% | 9.7 nM | –
13 | COc1cccc([C@H]2O[C@H](CCn3nnc(COC(C)(C)C(=O)O)n3)c3cccn3-c3ccc(Cl)cc32)c1OC | 2.5 nM | 51% | 10 nM | –
14 | COc1cccc([C@H]2O[C@H](CCC(=O)N3CC(CC(=O)O)C3)c3cccn3-c3ccc(Cl)cc32)c1OC | 7 nM | 41% | 36 nM | –
15 | COc1cccc([C@H]2O[C@H](CCC(=O)N3CCC(OCCC(=O)O)CC3)c3cccn3-c3ccc(Cl)cc32)c1OC | 1.4 nM | 23% | 35 nM | –
16 | COc1cccc([C@H]2O[C@H](CCn3nnc(CCC(=O)O)n3)c3cccn3-c3ccc(Cl)cc32)c1OC | 0.85 nM | 64% | 70 nM | –
17 | O=C(O)CC1OC(c2cccc3ccccc23)c2cc(Cl)ccc2-n2cccc21 (configuration not stated) | > 600 nM | – | – | –
18 | COc1cccc([C@H]2O[C@H](CCn3nnc(C(C)(C)C(=O)O)n3)c3cccn3-c3ccc(Cl)cc32)c1OC | 1.1 nM | 44% | 58 nM | –
19 | COc1cccc([C@H]2O[C@H](CCn3nnnc3CC(=O)O)c3cccn3-c3ccc(Cl)cc32)c1OC | 1.1 nM | – | 130 nM | –
20 | COc1cccc(C2OC(CC(=O)O)c3cccn3-c3ccc(Cl)cc32)c1OC (racemic) | 3.3 nM | – | 250 nM | –
21 | COc1cccc([C@@H]2O[C@@H](CC(=O)N3CCC(CC(=O)O)CC3)c3cccn3-c3ccc(Cl)cc32)c1OC | > 600 nM | – | – | –
22 | COc1cccc([C@H]2O[C@H](CC(=O)N3CCC(CC(=O)O)CC3)C(=O)N(CC(C)(C)COC(C)=O)c3ccc(Cl)cc32)c1OC [LAPAQUISTAT ACETATE] | – | – | – | inhibition in vivo at 100 mg/kg (marmosets [1]): 25%; inhibition in vivo at 100 mg/kg (marmosets [2]): 29%; inhibition in vivo at 100 mg/kg (marmosets [3]): 14%; inhibition in vivo at 100 mg/kg (marmosets [4]): 23%
23 | COC(=O)CC1OC(c2cccc(OC)c2OC)c2cc(Cl)ccc2-n2cccc21 (racemic) | 220 nM | – | – | –
24 | COc1cccc([C@H]2O[C@H](CC(=O)NCCC(=O)O)c3cccn3-c3ccc(Cl)cc32)c1OC | 2.9 nM | – | 160 nM | –
25 | COc1cccc([C@H]2O[C@H](CCC(=O)N3CCN(CC(=O)O)C(=O)C3)c3cccn3-c3ccc(Cl)cc32)c1OC | 2.2 nM | 1% | 11 nM | –

The remaining compounds from weak to strong by IC50 (Squalene synthase), led by results:

Row | IC50 (Squalene synthase) | SMILES | inhibition in vivo at 3 mg/kg (Rattus norvegicus) | IC50 (Hepatocyte) | other results
26 | 4.3 nM | COc1cccc([C@H]2O[C@H](CC(=O)N3CCN(CC(=O)O)CC3)c3cccn3-c3ccc(Cl)cc32)c1OC | – | 150 nM | –
27 | 4 nM | COc1cccc([C@H]2O[C@H](CC(=O)Nc3cccc(C(=O)O)c3)c3cccn3-c3ccc(Cl)cc32)c1OC | – | 150 nM | –
28 | 3.1 nM | COc1cccc([C@H]2O[C@H](CCC(=O)O)c3cccn3-c3ccc(Cl)cc32)c1OC | – | > 1000 nM | –
29 | 3.1 nM | COc1cccc([C@H]2O[C@H](CCn3cc(CC(=O)O)cn3)c3cccn3-c3ccc(Cl)cc32)c1OC | 34% | 62 nM | –
30 | 2.7 nM | COc1cccc(C2OC(CC(=O)N3CCC(CC(=O)O)CC3)c3cccn3-c3ccc(Cl)cc32)c1OC (racemic) | – | 63 nM | –
31 | 2.4 nM | COc1cccc([C@H]2O[C@H](CCC(=O)N3CCC(CC(=O)O)CC3)c3cccn3-c3ccc(Cl)cc32)c1OC | 35% | 93 nM | –
32 | 2.3 nM | COc1cccc([C@H]2O[C@H](CC(=O)NCC(=O)O)c3cccn3-c3ccc(Cl)cc32)c1OC | – | 94 nM | –
33 | 2.3 nM | COc1cccc([C@H]2O[C@H](CC(=O)N3CCC[C@H](C(=O)O)C3)c3cccn3-c3ccc(Cl)cc32)c1OC | – | 60 nM | –
34 | 1.7 nM | CCC(CC)(OCc1cn(CC[C@H]2O[C@H](c3cccc(OC)c3OC)c3cc(Cl)ccc3-n3cccc32)nn1)C(=O)O | 45% | 14 nM | –
35 | 1.6 nM | COc1cccc(C2OC(CC(=O)O)c3ccc(Cl)n3-c3ccc(Cl)cc32)c1OC (racemic) | – | 560 nM | –
36 | 0.9 nM | COc1cccc([C@H]2O[C@H](CCC(=O)N3CCC(COCC(=O)O)CC3)c3cccn3-c3ccc(Cl)cc32)c1OC | 7% | 10 nM | –
37 | 0.89 nM | COc1cccc([C@H]2O[C@H](CCn3nnc(C(=O)O)n3)c3cccn3-c3ccc(Cl)cc32)c1OC | 38% | 18 nM | –
38 | 0.8 nM | COc1cccc([C@H]2O[C@H](CCC(=O)N3CCC(OCC(=O)O)CC3)c3cccn3-c3ccc(Cl)cc32)c1OC | 18% | 7.2 nM | –
39 | 0.68 nM | COc1cccc([C@H]2O[C@H](CCn3cc(COCC(=O)O)nn3)c3cccn3-c3ccc(Cl)cc32)c1OC | 18% | 19 nM | –
40 | 0.59 nM | COc1cccc([C@H]2O[C@H](CCn3cc(C(=O)O)nn3)c3cccn3-c3ccc(Cl)cc32)c1OC | 44% | 25 nM | –
